20 compounds from ChEMBL document CHEMBL1817602, “Synthesis of benzo[3,4]azepino[1,2-b]isoquinolin-9-ones from 3-arylisoquinolines via ring closing metathesis and evaluation of topoisomerase I inhibitory activity, cytotoxicity and docking study” (Bioorg Med Chem, 2011) can be followed below.

SMILES strings stand for the structures. Active and inactive are the calls of the source. The calls are words filed in the database; no cut-off is given here.

One experiment has as its system SK-MEL-2. Briefly: Cytotoxicity against human SK-MEL-2 cells after 48 hrs by MTT assay. In kind it is functional, cell-based. Particulars: SK-MEL-2, 48 h. In a few lines:
(§1)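 Cells seeded at 10^5 cells/mL in 100 µL RPMI-1640 with 10% FBS; compounds added at various concentrations after 24 h and incubated 48 h. MTT (5 mg/mL stock in PBS, 50 µL per well) was added for a further incubation. Medium was discarded, formazan dissolved in DMSO, and absorbance read at 540 nm.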

In the next experiment the test system is SK-OV-3. Briefly: Cytotoxicity against human SKOV3 cells after 48 hrs by MTT assay. Particulars: SK-OV-3, 48 h. It counts as functional, cell-based. In a few lines:
as §1

The species entered for experiment [1] is Bos taurus. Briefly: Inhibition of calf thymus topoisomerase 1-mediated relaxation of supercoiled pBR322 DNA at 20 to 100 uM after 30 mins using ethidium bromide staining by UV-light transillumination analysis. In a few lines: (§2)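 Plasmid pBR322 (200 ng) with 0.3 U calf thymus topo I, compound at final 20 or 100 μM, 37 °C for 30 min in relaxation buffer (35 mM Tris–HCl pH 8.0, 72 mM KCl, MgCl2, DTT, spermidine, 0.01% BSA). Stopped with SDS loading mix, run on 1% agarose in TBE for 10 h, stained with ethidium bromide (0.5 μg/mL), and UV-visualized and quantitated. Scored semiquantitatively against camptothecin.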

A further experiment relates to A549. Briefly: Cytotoxicity against human A549 cells after 48 hrs by MTT assay. Particulars: A549, 48 h. In kind it is functional, cell-based. In a few lines:
as §1

Another experiment concerns HCT-15. Briefly: Cytotoxicity against human HCT15 cells after 48 hrs by MTT assay. It counts as functional, cell-based. Particulars: HCT-15, 48 h. In a few lines: as §1
Experiment [2] is filed under the species Bos taurus. Briefly: Inhibition of calf thymus topoisomerase 1-mediated relaxation of supercoiled pBR322 DNA at 20 to 100 uM after 30 mins using ethidium bromide staining by UV-light transillumination analysis relative to camptothecin. In a few lines:
as §2

`COc1ccc2c(c1)C=CCn1c-2cc2ccccc2c1=O`: the IC50 in the experiment on SK-MEL-2 was 7.74 µM; in the experiment with SK-OV-3, 24.3 µM; with A549 it was 6.48 µM; in the experiment on HCT-15, 12.6 µM. Besides, the inhibition entry in the experiment filed under Bos taurus [1] is “Active”.

`C=CCn1c(-c2cc3c(cc2COCOC)OCO3)cc2ccc(OC)c(OC)c2c1=O`: the IC50 in the experiment with SK-MEL-2 was 27.4 µM; in the experiment on SK-OV-3, over 100 µM; in the experiment on A549 it was 29.9 µM; in the experiment on HCT-15 it was 28.2 µM. Moreover, the inhibition result in the experiment listed under Bos taurus [1] is “inactive”.

As to `O=c1c2ccccc2cc2n1CC=Cc1cc3c(cc1-2)OCO3`, the IC50 in the experiment on SK-MEL-2 came out at 28.6 µM; in the experiment on SK-OV-3, 29.1 µM; in the experiment on A549, 17.1 µM; in the experiment with HCT-15 it was 20.1 µM. Besides, in the experiment filed under Bos taurus [1], the inhibition entry was “Active”.

Turning to `C=CCn1c(-c2cc3c(cc2C=C)OCO3)cc2ccccc2c1=O`, the IC50 was 9.36 µM in the experiment on SK-MEL-2, 13.6 µM in the experiment on SK-OV-3, 19.3 µM with A549 and 11.2 µM in the experiment on HCT-15. For the same compound, the inhibition entry in the experiment filed under Bos taurus [1] is “Active”.

With `C=CCn1c(-c2cc3c(cc2C=O)OCO3)cc2ccc(OC)c(OC)c2c1=O`, the IC50 in the experiment with SK-MEL-2 stood at 71.2 µM; in the experiment on SK-OV-3 it was 61.7 µM; with A549, 85.1 µM; in the experiment with HCT-15 it was 63.9 µM. For the same compound, the inhibition result in the experiment listed under Bos taurus [1] is “Active”.

As for `C=CCn1c(-c2ccc(OC)cc2C=O)cc2ccccc2c1=O`, the IC50 in the experiment with SK-MEL-2 was 88.9 µM; in the experiment on SK-OV-3, 65.5 µM; in the experiment with A549 it was 88.1 µM; with HCT-15 it was 56.5 µM. Also, in the experiment listed under Bos taurus [1], the inhibition result was “Active”.

As to `C=CCn1c(-c2cc3c(cc2COCOC)OCO3)cc2ccccc2c1=O`, the IC50 in the experiment with SK-MEL-2 worked out at 15.4 µM; with SK-OV-3, 29.5 µM; in the experiment with A549, 19.8 µM; in the experiment on HCT-15, 36.1 µM. For the same compound, in the experiment listed under Bos taurus [1], the inhibition result was “Active”.

As to `CC[C@@]1(O)C(=O)OCc2c1cc1n(c2=O)Cc2cc3ccccc3nc2-1` [CAMPTOTHECIN], the IC50 in the experiment with SK-MEL-2 came out at 7.86 µM; with SK-OV-3, 2.54 µM; in the experiment on A549, 0.091 µM; with HCT-15, 0.166 µM. Further, the inhibition result in the experiment filed under Bos taurus [1] was “Active”.

Consider `COc1cc2c(cc1OC)-c1cc3ccccc3c(=O)n1CC=C2`, for which the IC50 in the experiment with SK-MEL-2 was 6.23 µM; in the experiment on SK-OV-3, 11 µM; in the experiment with A549, 14.8 µM; with HCT-15, 21.3 µM. Further, the inhibition entry in the experiment filed under Bos taurus [1] was “Active”.

On to `C=CCn1c(-c2ccc(OC)cc2C=C)cc2ccccc2c1=O`, for which the IC50 amounted to 11.6 µM in the experiment with SK-MEL-2, 43.8 µM in the experiment on SK-OV-3, 17.2 µM in the experiment on A549 and 22.8 µM in the experiment on HCT-15. Moreover, the inhibition result in the experiment listed under Bos taurus [1] was “Active”.

`C=CCn1c(-c2cc(OC)c(OC)cc2C=C)cc2ccccc2c1=O`: the IC50 in the experiment on SK-MEL-2 amounted to 47.7 µM; in the experiment with SK-OV-3 it was 35.5 µM; with A549, 43.2 µM; in the experiment with HCT-15 it was 75.2 µM. Moreover, in the experiment listed under Bos taurus [1], the inhibition result was “Active”.

As to `COCOCc1cc2c(cc1-c1cc3ccccc3c(=O)[nH]1)OCO2`, the IC50 in the experiment with SK-MEL-2 was 64.5 µM; in the experiment with SK-OV-3, 22.9 µM; in the experiment with A549, 7.93 µM; in the experiment on HCT-15, 13.1 µM. Moreover, in the experiment filed under Bos taurus [2], the inhibition result is “Active”.

In the case of `COCOCc1cc(OC)ccc1-c1cc2ccccc2c(=O)[nH]1`, the IC50 in the experiment with SK-MEL-2 amounted to 97.6 µM; in the experiment with SK-OV-3, 75.5 µM; in the experiment on A549, 45.3 µM; in the experiment with HCT-15, 27.5 µM. Moreover, the inhibition entry in the experiment listed under Bos taurus [1] is “Active”.

`C=CCn1c(-c2cc(OC)c(OC)cc2C=O)cc2ccccc2c1=O`: the IC50 was 67.6 µM in the experiment on SK-MEL-2, 85.5 µM in the experiment with SK-OV-3, 76.3 µM in the experiment with A549 and 77.5 µM in the experiment on HCT-15. The inhibition result in the experiment listed under Bos taurus [1] was “Active”.

As for `C=CCn1c(-c2cc3c(cc2C=O)OCO3)cc2ccccc2c1=O`, the IC50 in the experiment with SK-MEL-2 was over 100 µM; in the experiment with SK-OV-3 it was 56.9 µM; in the experiment with A549 it was 87.5 µM; in the experiment with HCT-15 it was 54.1 µM. For the same compound, in the experiment filed under Bos taurus [1], the inhibition entry was “Active”.

As to `C=CCn1c(-c2cc3c(cc2C=C)OCO3)cc2ccc(OC)c(OC)c2c1=O`, the IC50 in the experiment on SK-MEL-2, in the experiment with SK-OV-3, with A549 and in the experiment with HCT-15 was over 100 µM throughout. In the experiment filed under Bos taurus [1], the inhibition entry is “inactive”.

As to `C=CCn1c(-c2ccc(OC)cc2COCOC)cc2ccccc2c1=O`, the IC50 is 42.6 µM in the experiment on SK-MEL-2, over 100 µM in the experiment with SK-OV-3, over 100 µM with A549 and 27.8 µM in the experiment with HCT-15. In addition, in the experiment listed under Bos taurus [1], the inhibition entry is “Active”.

`COc1ccc2cc3n(c(=O)c2c1OC)CC=Cc1cc2c(cc1-3)OCO2`: the IC50 was found to be 2.54 µM in the experiment on SK-MEL-2, 2.8 µM in the experiment with SK-OV-3, 7.45 µM with A549 and 6.34 µM in the experiment on HCT-15. In the experiment filed under Bos taurus [1], the inhibition result was “Active”.

Consider `C=CCn1c(-c2cc(OC)c(OC)cc2COCOC)cc2ccccc2c1=O`, for which the IC50 was 75 µM in the experiment on SK-MEL-2, 37.7 µM in the experiment with SK-OV-3, 88.1 µM with A549 and 78.7 µM with HCT-15. In addition, the inhibition result in the experiment filed under Bos taurus [1] was “Active”.

Take `COCOCc1cc(OC)c(OC)cc1-c1cc2ccccc2c(=O)[nH]1`: the IC50 in the experiment on SK-MEL-2 was 55.2 µM; in the experiment on SK-OV-3 it was 87.7 µM; in the experiment on A549, 85.1 µM; with HCT-15, 73.7 µM. In addition, in the experiment listed under Bos taurus [1], the inhibition entry was “Active”.
